A word on the MIC: it is the lowest concentration found to suppress growth. What is called IC50 is the concentration at which inhibition is half-maximal.

This note sets out measurements from ChEMBL document CHEMBL2321826, “Synthesis and antibacterial evaluation of rhodanine-based 5-aryloxy pyrazoles against selected methicillin resistant and quinolone-resistant Staphylococcus aureus (MRSA and QRSA)” (Eur J Med Chem, 2013).

Data set [1] deals with Staphylococcus aureus. Put plainly: Ratio of oxacillin MIC to compound MIC for Staphylococcus aureus CCARM 3167. Type of data set: functional.
The test system of data set [2] is Staphylococcus aureus. Put plainly: Antibacterial activity against methicillin-resistant Staphylococcus aureus CCARM 3167 assessed as bacterial growth inhibition measured during 24 hrs incubation at 37 degC by two-fold serial dilution technique. In kind it is functional. The settings on record: CCARM 3167, 24 h. Put shortly:
(§1)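 Clinical isolates grown to mid-log phase in Mueller-Hinton broth, diluted 1000-fold, inoculated at 10⁵ CFU/mL in MHB in 96-well microtiter plates. Two-fold serial dilutions gave final concentrations of […]. Oxacillin and norfloxacin were the positive controls. Growth was read as absorbance at 650 nm. MIC is the lowest concentration giving complete growth inhibition.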

The subject of data set [3] is Staphylococcus aureus. Put plainly: Ratio of norfloxacin MIC to compound MIC for Staphylococcus aureus CCARM 3167. In kind it is functional.
Data set [4] deals with Staphylococcus aureus. Put plainly: Antibacterial activity against quinolone-resistant Staphylococcus aureus CCARM 3505 assessed as bacterial growth inhibition measured during 24 hrs incubation at 37 degC by two-fold serial dilution technique. Type of data set: functional. The conditions noted are these: CCARM 3505, 24 h. Put shortly:
as §1

Data set [5] has as its system Staphylococcus aureus. Put plainly: Antibacterial activity against quinolone-resistant Staphylococcus aureus CCARM 3519 assessed as bacterial growth inhibition measured during 24 hrs incubation at 37 degC by two-fold serial dilution technique. Type of data set: functional. The settings on record: CCARM 3519, 24 h. Put shortly: as §1
For data set [6], the system named is HeLa. Put plainly: Cytotoxicity against human HeLa cells assessed as cell growth inhibition at 1 ug/ml measured after 48 hrs by MTT assay. Type of data set: cell-based. In general terms: Formazan colour is commonly taken as a measure of viable cells.
For data set [7], the system named is HeLa. Put plainly: Cytotoxicity against human HeLa cells assessed as cell growth inhibition measured after 48 hrs by MTT assay. In kind it is cell-based. Put shortly: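 HeLa cells grown in DMEM with 10% FBS and penicillin-streptomycin (100 U/mL) at 37 °C in 5% CO2. Cells were split with trypsin at 80-90% confluence and used at passage 3. About 1×10⁴ cells/well were seeded and left overnight to attach. Cells were exposed to compounds for 48 h, then given MTT (5 mg/mL in PBS stock) for 4 h. Medium was removed and formazan read.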

For data set [8], the system named is Staphylococcus aureus. Put plainly: Antibacterial activity against methicillin-resistant Staphylococcus aureus CCARM 3506 assessed as bacterial growth inhibition measured during 24 hrs incubation at 37 degC by two-fold serial dilution technique. Type of data set: functional. The conditions noted are these: CCARM 3506, 24 h. Put shortly: as §1
In data set [9] the test system is HeLa. Put plainly: Cytotoxicity against human HeLa cells assessed as cell growth inhibition at 2 ug/ml measured after 48 hrs by MTT assay. Type of data set: cell-based.
For data set [10], the system named is Staphylococcus aureus. Put plainly: Antibacterial activity against methicillin-resistant Staphylococcus aureus assessed as bacterial growth inhibition measured during 24 hrs incubation at 37 degC by two-fold serial dilution technique. In kind it is functional. Put shortly:
as §1

Data set [11] has as its system HeLa. Put plainly: Cytotoxicity against human HeLa cells assessed as cell growth inhibition at 4 ug/ml measured after 48 hrs by MTT assay. Type of data set: cell-based.

Values after ≈ are worked out from the molar mass of the structure shown.

For `CCC(C)[C@@H](C(=O)O)N1C(=O)/C(=C/c2c(C)nn(-c3ccccc3)c2Oc2ccc(Cl)cc2Cl)SC1=S` (stereo not given in full), the Ratio is listed as 64 with Staphylococcus aureus [1] and 8 in the data set on Staphylococcus aureus [3]. The MIC in the data set with Staphylococcus aureus [2] was found to be 1 µg/mL (≈ 1.73 µM); in the data set with Staphylococcus aureus [4], 2 µg/mL (≈ 3.47 µM); in the data set with Staphylococcus aureus [5], 2 µg/mL (≈ 3.47 µM); with Staphylococcus aureus [8], 1 µg/mL (≈ 1.73 µM). Moreover, the Activity result in the data set with HeLa [6] was “Non-toxic”. The IC50 with HeLa [7] is 6.43 µg/mL (≈ 11.2 µM).
For the compound `Cc1nn(-c2ccccc2)c(Oc2ccc(Br)cc2)c1/C=C1\SC(=S)N([C@@H](CC(C)C)C(=O)O)C1=O`, the minimum inhibitory concentration (MIC) in the data set on Staphylococcus aureus [2], in the data set on Staphylococcus aureus [4], in the data set with Staphylococcus aureus [5] and in the data set on Staphylococcus aureus [8] was 4 µg/mL (≈ 6.82 µM) each time. Besides, the Activity entry in the data set on HeLa [9] is listed as “Non-toxic”. In addition, the IC50 in the data set with HeLa [7] was 12.3 µg/mL (≈ 21 µM).
Regarding `O=C(O)CN1C(=O)/C(=C/c2cn(-c3ccccc3)nc2-c2ccc(Cl)cc2Cl)SC1=S`, in the data set on Staphylococcus aureus [10], the MIC was 4 µg/mL (≈ 8.16 µM).
For `Cc1nn(-c2ccccc2)c(Oc2ccc(Cl)cc2Cl)c1/C=C1\SC(=S)N([C@H](C(=O)O)C(C)C)C1=O`, the MIC in the data set on Staphylococcus aureus [2], in the data set with Staphylococcus aureus [4], in the data set with Staphylococcus aureus [5] and with Staphylococcus aureus [8] was 4 µg/mL (≈ 7.11 µM) each time. For the same compound, the Activity entry with HeLa [11] is recorded as “Non-toxic”. In addition, the IC50 with HeLa [7] stood at 10.4 µg/mL (≈ 18.5 µM).
With `CCn1cc(C(=O)O)c(=O)c2cc(F)c(N3CCNCC3)cc21` [NORFLOXACIN], the MIC in the data set on Staphylococcus aureus [2] is 8 µg/mL (≈ 25.1 µM); in the data set on Staphylococcus aureus [4], greater than 64 µg/mL; with Staphylococcus aureus [5], greater than 64 µg/mL; with Staphylococcus aureus [8] it was 4 µg/mL (≈ 12.5 µM).
Take `Cc1nn(-c2ccccc2)c(Oc2ccc3ccccc3c2)c1/C=C1\SC(=S)N(CC(=O)O)C1=O`: the MIC in the data set with Staphylococcus aureus [2], with Staphylococcus aureus [4], in the data set on Staphylococcus aureus [5] and in the data set with Staphylococcus aureus [8] was 8 µg/mL (≈ 15.9 µM) in each case.
On to `Cc1nn(-c2ccccc2)c(Oc2ccc(Cl)cc2Cl)c1/C=C1\SC(=S)N([C@@H](CC(C)C)C(=O)O)C1=O`, for which the MIC with Staphylococcus aureus [2], with Staphylococcus aureus [4], with Staphylococcus aureus [5] and in the data set with Staphylococcus aureus [8] was 4 µg/mL (≈ 6.94 µM) in each case.
Take `CCC(C)[C@@H](C(=O)O)N1C(=O)/C(=C/c2c(C)nn(-c3ccccc3)c2Oc2ccc(Br)cc2)SC1=S` (stereo not given in full): the MIC with Staphylococcus aureus [2], in the data set on Staphylococcus aureus [4], with Staphylococcus aureus [5] and in the data set on Staphylococcus aureus [8] was 2 µg/mL (≈ 3.41 µM) throughout.
Regarding `Cc1onc(-c2ccccc2)c1C(=O)N[C@@H]1C(=O)N2[C@@H]1SC(C)(C)[C@@H]2C(=O)O` [OXACILLIN], the MIC is greater than 64 µg/mL in the data set on Staphylococcus aureus [2], 1 µg/mL (≈ 2.49 µM) in the data set on Staphylococcus aureus [4], 1 µg/mL (≈ 2.49 µM) in the data set on Staphylococcus aureus [5] and greater than 64 µg/mL in the data set with Staphylococcus aureus [8].
Take `Cc1nn(-c2ccccc2)c(Oc2ccc(F)cc2)c1/C=C1\SC(=S)N(CC(=O)O)C1=O`: the MIC in the data set on Staphylococcus aureus [2], in the data set on Staphylococcus aureus [4], in the data set with Staphylococcus aureus [5] and in the data set with Staphylococcus aureus [8] was greater than 64 µg/mL in each case.
With `CCC(C)[C@@H](C(=O)O)N1C(=O)/C(=C/c2c(C)nn(-c3ccccc3)c2Cl)SC1=S` (stereo not given in full), the MIC in the data set on Staphylococcus aureus [2] turned out to be 16 µg/mL (≈ 35.6 µM); in the data set with Staphylococcus aureus [4], 16 µg/mL (≈ 35.6 µM); in the data set on Staphylococcus aureus [5], 32 µg/mL (≈ 71.1 µM); in the data set with Staphylococcus aureus [8], 32 µg/mL (≈ 71.1 µM).
For the compound `COc1ccc(Oc2c(/C=C3\SC(=S)N(CC(=O)O)C3=O)c(C)nn2-c2ccccc2)cc1`, the MIC in the data set with Staphylococcus aureus [2], with Staphylococcus aureus [4], with Staphylococcus aureus [5] and in the data set with Staphylococcus aureus [8] was greater than 64 µg/mL each time.
Turning to `CCC(C)[C@@H](C(=O)O)N1C(=O)/C(=C/c2c(C)nn(-c3ccccc3)c2Oc2ccc(Cl)cc2)SC1=S` (stereo not given in full), the MIC with Staphylococcus aureus [2] was found to be 2 µg/mL (≈ 3.69 µM); with Staphylococcus aureus [4] it was 4 µg/mL (≈ 7.38 µM); with Staphylococcus aureus [5], 4 µg/mL (≈ 7.38 µM); with Staphylococcus aureus [8], 4 µg/mL (≈ 7.38 µM).
As for `CCC(C)[C@@H](C(=O)O)N1C(=O)/C(=C/c2c(C)nn(-c3ccccc3)c2Oc2ccc(F)cc2)SC1=S` (stereo not given in full), the MIC turned out to be 2 µg/mL (≈ 3.8 µM) in the data set with Staphylococcus aureus [2], 8 µg/mL (≈ 15.2 µM) in the data set on Staphylococcus aureus [4], 8 µg/mL (≈ 15.2 µM) with Staphylococcus aureus [5] and 4 µg/mL (≈ 7.61 µM) with Staphylococcus aureus [8].
Turning to `Cc1nn(-c2ccccc2)c(Oc2cccc(C(F)(F)F)c2)c1/C=C1\SC(=S)N([C@H](C(=O)O)C(C)C)C1=O`, the MIC in the data set with Staphylococcus aureus [2] was determined as 4 µg/mL (≈ 7.12 µM); with Staphylococcus aureus [4] it was 8 µg/mL (≈ 14.2 µM); with Staphylococcus aureus [5] it was 8 µg/mL (≈ 14.2 µM); in the data set on Staphylococcus aureus [8], 8 µg/mL (≈ 14.2 µM).
For the compound `Cc1cccc(Oc2c(/C=C3\SC(=S)N([C@H](C(=O)O)C(C)C)C3=O)c(C)nn2-c2ccccc2)c1`, the MIC in the data set on Staphylococcus aureus [2] was found to be 4 µg/mL (≈ 7.88 µM); in the data set with Staphylococcus aureus [4] it was 4 µg/mL (≈ 7.88 µM); in the data set with Staphylococcus aureus [5], 4 µg/mL (≈ 7.88 µM); in the data set with Staphylococcus aureus [8], 8 µg/mL (≈ 15.8 µM).
As for `Cc1nn(-c2ccccc2)c(Oc2ccccc2)c1/C=C1\SC(=S)N(CC(=O)O)C1=O`, the MIC in the data set on Staphylococcus aureus [2], in the data set on Staphylococcus aureus [4], in the data set on Staphylococcus aureus [5] and in the data set on Staphylococcus aureus [8] was greater than 64 µg/mL each time.
On to `CCC(C)[C@@H](C(=O)O)N1C(=O)/C(=C/c2c(C)nn(-c3ccccc3)c2Oc2ccc(C)cc2C)SC1=S` (stereo not given in full), for which the MIC with Staphylococcus aureus [2], in the data set with Staphylococcus aureus [4], with Staphylococcus aureus [5] and with Staphylococcus aureus [8] was 2 µg/mL (≈ 3.73 µM) throughout.
With `CCC(C)[C@@H](C(=O)O)N1C(=O)/C(=C/c2c(C)nn(-c3ccccc3)c2Oc2cccc(C(F)(F)F)c2)SC1=S` (stereo not given in full), the MIC amounted to 4 µg/mL (≈ 6.95 µM) in the data set with Staphylococcus aureus [2], 8 µg/mL (≈ 13.9 µM) in the data set with Staphylococcus aureus [4], 8 µg/mL (≈ 13.9 µM) in the data set with Staphylococcus aureus [5] and 8 µg/mL (≈ 13.9 µM) in the data set on Staphylococcus aureus [8].
Take `CCC(C)[C@@H](C(=O)O)N1C(=O)/C(=C/c2c(C)nn(-c3ccccc3)c2Oc2c(Cl)cccc2Cl)SC1=S` (stereo not given in full): the MIC turned out to be 8 µg/mL (≈ 13.9 µM) in the data set with Staphylococcus aureus [2], 16 µg/mL (≈ 27.8 µM) in the data set with Staphylococcus aureus [4], 16 µg/mL (≈ 27.8 µM) with Staphylococcus aureus [5] and 16 µg/mL (≈ 27.8 µM) with Staphylococcus aureus [8].
